# Laboratory results taken from ChEMBL document CHEMBL3271953, “Bridged aminotetralins. 4. Resolution of potent analgesics of the bridged aminotetralin type” (J Med Chem, 1976).
# Calls of active or inactive are those of the source.
# Columns and labels:
# [1] = system: Rattus norvegicus; experiment: Analgesic activity in ip dosed Charles River rat by tail flick test; assay type: functional
# Procedure, shortened: (§1)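 D'Amour-Smith rat tail-flick test. Compounds were given ip, im or po, and analgesic ED50 was derived. Doses are expressed as mg of base per kg and given as the hydrochloride or hydrobromide salt or as the free base. Some ED50s rest on two doses only.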
# [2] = system: Rattus norvegicus; experiment: Analgesic activity in im dosed Charles River rat by tail flick test; assay type: functional; procedure, shortened: as §1
# [3] = system: Rattus norvegicus; experiment: Analgesic activity in po dosed Charles River rat by tail flick test; assay type: functional; procedure, shortened: as §1
# [4] = system: Rattus norvegicus; experiment: Analgesic activity in Charles River rat at 20 mg/kg, po by tail flick test; assay type: functional, organism-based; parameters: dose 20 mg/kg
# [5] = species: Rattus norvegicus; experiment: Ratio of morphine ED50 to compound ED50 for analgesic activity in Charles River rat by tail flick test; assay type: functional
# [6] = system: Rattus norvegicus; experiment: Ratio of morphine ED50 to compound ED50 for analgesic activity in po dosed Charles River rat by tail flick test; assay type: functional
# [7] = Acute toxicity in po dosed rat; assay type: organism-based; details: in vivo
# Procedure, shortened: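 Acute toxicity in rats after oral dosing, expressed as an LD50 in mg/kg.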
# [8] = system: Rhesus monkey; experiment: Analgesic activity in monkey assessed as increase in shock threshold at 0.06 mg/kg, im; assay type: functional, organism-based; parameters: dose 0.06 mg/kg; details: Macaca mulatta
# [9] = system: Rhesus monkey; experiment: Analgesic activity in po dosed monkey assessed as increase in shock threshold; assay type: functional, organism-based; details: Macaca mulatta
# [10] = system: Rhesus monkey; experiment: Narcotic antagonism activity in morphine-dependent rhesus monkey assessed as precipitation of withdrawal symptoms at 0.5 to 1 mg/kg, im; assay type: functional, organism-based; details: Macaca mulatta
# [11] = system: Rhesus monkey; experiment: Narcotic antagonism activity in morphine-dependent rhesus monkey assessed as precipitation of withdrawal symptoms at 1 mg/kg, im measured for 10 hrs; assay type: functional, organism-based; parameters: dose 1 mg/kg; details: Macaca mulatta
# [12] = Rattus norvegicus, Charles River, Tail, ip, read-out: ED50
# [13] = Rattus norvegicus, Charles River, Tail, im, read-out: ED50
# [14] = Rattus norvegicus, Charles River, Tail, po, read-out: ED50
SMILES,ED50 [1] [mg/kg],ED50 [2] [mg/kg],ED50 [3] [mg/kg],further results
C[C@@]12CCCCCC(Cc3ccc(OC(=O)C4CC4)cc31)[C@@H]2N.Cl,,,,"ED50 [1, 12]: 1.5 mg/kg; ED50 [2, 13]: 0.45 mg/kg"
CC[C@@]12CCCCCC(Cc3ccc(OC)cc31)[C@@H]2N.Cl (mixture of isomers),3.5,12,,
CC[C@@]12CCCCCC(Cc3ccc(O)cc31)[C@@H]2N (mixture of isomers),3.7,0.25,10,
CC[C@@]12CC/C=C\CC(Cc3ccc(OC)cc31)[C@@H]2N.Cl (mixture of isomers),4.2,,,
CC[C@@]12CC/C=C\CC(Cc3ccc(O)cc31)[C@@H]2N.Cl (mixture of isomers),1.75,,,
COc1ccc2c(c1)[C@@]1(C)CCCCCC(C2)[C@@H]1N.Cl (mixture of isomers),4.88,,,
Br.C[C@@]12CCCCCC(Cc3ccc(O)cc31)[C@@H]2N (mixture of isomers),1.11,0.45,10,
CC[C@@]12CCCCCC(Cc3ccc(OC)cc31)[C@@H]2N (mixture of isomers),,,,Activity [4]: Active
CC[C@@]12CCCCCC(Cc3ccc(OC)cc31)[C@@H]2N.Cl (stereo in doubt; (+)-1),10,10,30,
CC[C@@]12CCCCCC(Cc3ccc(O)cc31)[C@@H]2N (stereo in doubt; (+)-2),7.5,2,80,
CC[C@@]12CC/C=C\CC(Cc3ccc(OC)cc31)[C@@H]2N.Cl (stereo in doubt; (+)-3),,,,"ED50 [1, 12]: 3.75 mg/kg; ED50 [2, 13]: 12.5 mg/kg"
CC[C@@]12CC/C=C\CC(Cc3ccc(O)cc31)[C@@H]2N.Cl (stereo in doubt; (+)-4),0.8,0.195,,"Ratio ED50 [5]: <=15; ED50 [3, 14]: 5 mg/kg"
COc1ccc2c(c1)[C@@]1(C)CCCCCC(C2)[C@@H]1N.Cl (stereo in doubt; (+)-5),>25,,,
Br.C[C@@]12CCCCCC(Cc3ccc(O)cc31)[C@@H]2N (stereo in doubt; (+)-6),>100,95,,
CC[C@@]12CCCCCC(Cc3ccc(OC)cc31)[C@@H]2N.Cl (stereo in doubt; (-)-1),3.3,3.5,7.5,
CC[C@@]12CCCCCC(Cc3ccc(O)cc31)[C@@H]2N (stereo in doubt; (-)-2),0.5,0.1,3.5,Ratio ED50 [5]: <=15
CC[C@@]12CC/C=C\CC(Cc3ccc(OC)cc31)[C@@H]2N.Cl (stereo in doubt; (-)-3),>6.25,,,
CC[C@@]12CC/C=C\CC(Cc3ccc(O)cc31)[C@@H]2N.Cl (stereo in doubt; (-)-4),9,4,,
COc1ccc2c(c1)[C@@]1(C)CCCCCC(C2)[C@@H]1N.Cl (stereo in doubt; (-)-5),2,,,"ED50 [2, 13]: 4.5 mg/kg; ED50 [3, 14]: 3.5 mg/kg"
Br.C[C@@]12CCCCCC(Cc3ccc(O)cc31)[C@@H]2N (stereo in doubt; (-)-6),0.53,0.12,2.05,Ratio ED50 [5]: <=15; Ratio ED50 [6]: 8; LD50 [7]: 200 mg/kg
C[C@@]12CCCCCC(Cc3ccc(O)cc31)[C@@H]2N (stereo in doubt; (-)-6),,,,Activity [8]: Active; Activity [9]: Dose-dependent effect; Activity [10]: Active; Activity [11]: Active
CN1CC[C@]23c4c5ccc(O)c4O[C@H]2[C@@H](O)C=C[C@H]3[C@H]1C5 [MORPHINE],,,,"ED50 [1, 12]: 4.43 mg/kg; ED50 [2, 13]: 1.57 mg/kg; ED50 [3, 14]: 15.9 mg/kg"
